Measured values published in ChEMBL document CHEMBL1152561, “Evaluation of delocalized lipophilic cationic dyes as delivery vehicles for photosensitizers to mitochondria” (Bioorg Med Chem, 2009).
Activity calls are given as the source filed them. No cut-off for these calls is given here.

Legend:
[1] = n-Octanol-phosphate buffer partition coefficient, log D at pH 7.4 by shake-flask method; assay type: physicochemical
How it was run: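 Dye was added to saturation in equal volumes (2 mL) of n-octanol and pH 7.4 phosphate buffer. The mixture was sonicated 30 min and left to settle 4 h. Each layer was diluted in dichloromethane and absorbance measured. Log D7.4 was taken from the ratio of absorbances between the two layers.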

R3230AC [2] = assay: Stability in rat R3230AC cell lysate at 10 uM after 24 hrs; assay type: ADME, cell-based
How it was run: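 Cells seeded at 2.0–3.0 × 10^4 per well were grown 24 h, then exposed to dye in complete medium for 24 h. After two 0.9% NaCl rinses, cells were lysed in DMSO. Fluorescence (excitation 550 nm, emission 555–750 nm) was compared with dye in DMSO, including the ratio of the 580 and 650 nm peaks.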

R3230AC [3] = assay: Phototoxicity in rat R3230AC cells irradiated with halogen lamp pretreated 24 hrs before irradiation by MTT assay; assay type: functional, cell-based; details: light or radiation study
How it was run: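 Cells were seeded at 1.0–1.5 × 10^4 per well, grown 24 h, then given 1–20 µM dye in complete medium for 24 h. After two saline rinses, cells in clear medium were irradiated with halogen broadband light (400–850 nm, water-filtered) at 3 mW cm−2 for 1 h while orbiting. They were refed and grown 24 h more. Viability was read by MTT as a percentage of light-exposed dye-free controls.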

R3230AC [4] = assay: Cytotoxicity against rat R3230AC cells up to 20 uM for 24 hrs in dark; assay type: functional, cell-based
R3230AC [5] = assay: Cellular uptake in rat R3230AC cells measured per cell at 10 uM after 24 hrs; assay type: ADME, cell-based
How it was run: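 R3230AC cells were grown in α-MEM with 10% bovine growth serum at 37 °C and 5% CO2. Dyes were diluted from 2 mM DMSO stocks. Intracellular dye content was measured by fluorescence at dye-appropriate excitation and emission wavelengths and converted using a fluorescence calibration curve.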

SMILES	logD [1]	Stability (R3230AC [2])	IC50 (R3230AC [3])	Activity (R3230AC [4])	Activity (R3230AC [5])
CCN(CC)c1ccc2c(-c3ccccc3C(=O)OCCCOc3ccc(-c4c5nc(c(-c6ccccc6)c6ccc([nH]6)c(-c6ccccc6)c6nc(c(-c7ccccc7)c7ccc4[nH]7)C=C6)C=C5)cc3)c3ccc(=[N+](CC)CC)cc-3oc2c1.[I-]	3.53	Stable	3.95 µM	inactive	–
CN(C)c1ccc2cc3ccc(N(C)C)cc3[n+](CCCOc3ccc(-c4c5nc(c(-c6ccccc6)c6ccc([nH]6)c(-c6ccccc6)c6nc(c(-c7ccccc7)c7ccc4[nH]7)C=C6)C=C5)cc3)c2c1.[I-]	0.79	–	3.28 µM	–	68.2 fmol
CN(C)c1ccc2cc3ccc(N(C)C)cc3nc2c1	-0.99	–	2.29 µM	–	–
CCN(CC)c1ccc2c(-c3ccccc3C(=O)O)c3ccc(=[N+](CC)CC)cc-3oc2c1 [RHODAMINE B]	2.2	–	–	–	–
CCN(CC)c1ccc2c(-c3ccccc3C(C)=O)c3ccc(=[N+](CC)CC)cc-3oc2c1	–	–	–	inactive	–
Oc1ccc(-c2c3nc(c(-c4ccccc4)c4ccc([nH]4)c(-c4ccccc4)c4nc(c(-c5ccccc5)c5ccc2[nH]5)C=C4)C=C3)cc1	2.3	–	–	inactive	5.6 fmol
